# Compound activity deposited in PubChem BioAssay by several laboratories.
# MEKK3 PB1 HTS: MEKK3-MEK5 PB1 interaction, increase or decrease. Q99759. bead-based flow cytometry, Alexa488-MEK5 binding to MEKK3; actives lie on both sides; 0 = blocked by unlabeled MEK5, 100 = vehicle. binding response (% of control), % at 10 µM. hit rate 1.4% among 290,000. AID 1529;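 active means binding response more than 3 SD above or below the average of its plate-row segment, actives on both sides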;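 further: Alexa488 bead fluorescence after subtracting the streptavidin-only scavenger bead signal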
# GSK3B inh: blocks human GSK3beta kinase activity. P49841. GST-GSK3beta kinase, ADP-Glo luminescence, 60 min; active compounds read low. hit rate 0.038% among 300,000. activity score (negative = inhibition), % at 10 µM;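 active means more than half of replicate wells score below -50%, meaning over 50% inhibition versus plate controls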;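 further: 0% = median DMSO wells and -100% = median GW8510 positive control wells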
#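 Assay system: GST-fused GSK3beta enzyme, cell-free / Medium: Tris pH 7.5 buffer with MgCl2, DTT, BSA, heparin / Also added: peptide substrate plus 25 µM ATP (final) / Compound: 10 µM single point / Timing: kinase reaction with compound 60 min at room temperature / Detection: ADP-Glo luminescence / Benchmarks: DMSO neutral wells and GW8510 at 20 µM as positive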
# GSK3 alpha inh: blocks human GSK-3 alpha kinase | ADP-Glo luminescence, 60 min | inhibition, % at 10 µM | hit rate 0.1% among 320,000 | AID 2650;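 active means more than half of replicates show inhibition above 20%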;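 further: GST-tagged GSK-3 alpha with peptide substrate and 25 µM ATP; 0% = DMSO neutral wells and 100% = GW8510 positive control wells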
# Target sequence (P49840 whole entry, looked up): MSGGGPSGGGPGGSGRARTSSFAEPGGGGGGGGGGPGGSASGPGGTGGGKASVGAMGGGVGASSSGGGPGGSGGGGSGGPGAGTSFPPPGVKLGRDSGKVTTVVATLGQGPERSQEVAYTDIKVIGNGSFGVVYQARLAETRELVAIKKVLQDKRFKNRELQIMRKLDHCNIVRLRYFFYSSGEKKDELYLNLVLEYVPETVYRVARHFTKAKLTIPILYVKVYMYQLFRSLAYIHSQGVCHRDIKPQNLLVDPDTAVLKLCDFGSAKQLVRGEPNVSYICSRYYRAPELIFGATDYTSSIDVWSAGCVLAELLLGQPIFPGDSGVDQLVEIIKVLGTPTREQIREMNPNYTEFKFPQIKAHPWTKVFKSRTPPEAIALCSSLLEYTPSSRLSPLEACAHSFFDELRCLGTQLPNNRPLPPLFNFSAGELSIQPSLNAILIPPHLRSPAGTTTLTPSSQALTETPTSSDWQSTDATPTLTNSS
# STK33 inh: human STK33 kinase inhibition; Q9BYT3; purified STK33, MBP phosphorylation, ADP-Glo luminescence; inhibition, % at 10 µM; hit rate 0.073% among 320,000; AID 2661;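 active means inhibition at or above 25%, using the most active replicate where run in duplicate; inactive means inhibition below 25%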
# MEKK2 WT-MEK5: raises or lowers MEK5 binding to wildtype human MEKK2 PB1 domain; AID 1531; bead flow cytometry, Alexa488-MEK5 binding to MEKK2 WT; actives lie on both sides; hit rate 1.1% among 290,000; binding response (% of control), % at 10 µM; in the data active means binding response below about 67% or above about 130%
# MEKK2mut PB1 HTS: signal of MEK5 binding to mutant human MEKK2 PB1 domain. hit rate 0.35% among 290,000. bead flow cytometry, Alexa488-MEK5 binding to MEKK2 mutant. percent response, % at 10 µM; in the data active means percent response above about 24%, passing the limit was not always enough
# MEKK2wt confirm: raises or lowers MEK5 binding to wildtype human MEKK2, retest | shares compounds with MEKK3 PB1 HTS | bead flow cytometry, Alexa488-MEK5 binding to MEKK2 WT; actives lie on both sides | binding response (% of control), % at 10 µM | hit rate 2.4% among 5,900; in the data active means binding response below about 16% or above about 210%; inactive means in between
# MEKK2mut confirm: signal of MEK5 binding to mutant human MEKK2, retest; bead flow cytometry, Alexa488-MEK5 binding to MEKK2 mutant; shares compounds with MEKK3 PB1 HTS; hit rate 2% among 5,900; AID 1893; percent response, % at 10 µM; in the data active means percent response mostly above about 71%, no sharp cut-off; inactive means mostly below about 38%;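 further: higher means compound restores mutant binding toward wildtype level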
# MEKK3 confirm: MEKK3-MEK5 PB1 inhibition, single concentration confirmation; shares compounds with MEKK3 PB1 HTS; bead flow cytometry, Alexa488-MEK5 binding to MEKK3; active compounds read low; binding response (% of control), % at 10 µM; hit rate 1.8% among 5,900; AID 1894;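 active means binding response below 72% of control, or above a set upper limit, though filed actives all read lower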;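 further: 100% = DMSO only wells and 0% = binding blocked by excess unlabeled MEK5; lower values mean stronger disruption of MEK5 binding to MEKK3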
# * hit, by the source's call; nt = no result shown; [ ] = remark or other dose. Hits are enriched below; roughly 2.1% of the tested compounds scored in any of these assays.
SMILES,MEKK3 PB1 HTS,GSK3B inh,GSK3 alpha inh,STK33 inh,MEKK2 WT-MEK5,MEKK2mut PB1 HTS,MEKK2wt confirm,MEKK2mut confirm,MEKK3 confirm
COc1ccc(CCNC(=O)Cc2ccc(NC3=NC4CS(=O)(=O)CC4S3)cc2)c(OC)c1 (stereo not given),99,3,1,-1,97,-2,nt,nt,nt
CCCCOc1ccc(C2(C)NC(=O)N(C)C2=O)cc1 (stereo not given),105,6,0,-1,107,5,nt,nt,nt
O=C(CSc1ncn[nH]1)c1ccc2c(c1)OCO2,102,-9,9,1,104,7,nt,nt,nt
CCn1cc(C(=O)O)c(=O)c2cc(F)c(N3CCN(C(=S)NC(=O)c4ccc(Br)cc4)CC3)cc21,59*[inhibitor],2,0,3,85,54*,-1.0*[inhibitor],-2,99
CCC(=O)N1CCc2cc(Br)cc(S(=O)(=O)NCC3CCCN3CC)c21 (stereo not given),95,4,-3,-1,105,2,nt,nt,nt
Cc1cc(C(=O)NNC(=S)NCC(C)C)cs1,75*[inhibitor],-1,-4,0,91,-2,98,9,104
Cc1cc(C(=O)OCC(=O)Nc2cccc(S(N)(=O)=O)c2)c(C)o1,nt,nt,-1,-2,nt,nt,nt,nt,nt
CCOC(=O)C1=C(CC)Nc2ccccc2N=C1NC(=O)Nc1ccc(Cl)c(Cl)c1,97,1,-3,-1,145*,20,148,-7,98
O=C1c2ccccc2NC2(CCCCC2)N1N=C1CCCCC1,75*[inhibitor],1,1,0,90,-1,102,2,104
Cc1ccc2nc(N(CCCN(C)C)C(=O)CS(=O)(=O)c3ccccc3)sc2c1,nt,-1,1,0,nt,nt,nt,nt,nt
CC(=O)c1ccc(OCc2cc(C(=O)NCCn3nc(C)cc3C)no2)cc1,107,2,3,0,108,7,nt,nt,nt
OCCCCCNc1ncnc2ccccc12,128*,-23,-2,0,111,12,101,2,98
N/C(Cc1ccc([N+](=O)[O-])cc1)=N\OC(=O)c1ccc(Br)cc1,132*,2,-1,-1,109,1,106,5,105
CC(C)(C)OC(=O)NCCOC(=O)c1[nH]cnc1C(=O)NCc1ccccc1,nt,nt,-1,0,nt,nt,nt,nt,nt
O=C(O)CC/C(=N/Nc1ccc([N+](=O)[O-])cc1)C(=O)O,75*[inhibitor],4,0,-3,71,-26,101,-2,100
Cc1nc(-c2nc(-c3c(C(=O)NNC(=O)c4ccc(Cl)cc4)noc3C)cs2)cs1,103,0,1,-1,107,2,nt,nt,nt
Oc1ccc(/C=N/Nc2nccnc2Cl)cc1,126*,-24,29,18,121,7,99,2,104
O=C(CN(Cc1ccccc1Cl)C(=O)c1csnn1)NCc1ccccc1,103,0,1,-1,100,4,nt,nt,nt
Cc1cccc(C)c1OCC(=O)N=Nc1c(O)[nH]c2ccc(Br)cc12,nt,0,1,1,nt,nt,nt,nt,nt
CCc1ccc(NC(=O)Cc2cn(C)c3ccccc23)cc1,104,-3,-3,-4,106,0,nt,nt,nt
Cn1c(=O)c(NCCc2ccccc2)c2c3c(cccc31)C(=O)c1ccccc1-2,85,1,1,0,62*[inhibitor],-16,85,-9,100
Cc1ccccc1-c1nc(CN2CCC(C(=O)NCCCN3CC(C)CC(C)C3)CC2)c(C)o1 (stereo not given),107,0,2,0,142*,18,127,18,102
Cc1ccc(CNC(=O)COC(=O)CCC(=O)c2cccs2)cc1,96,3,-1,-1,92,-8,nt,nt,nt
CCc1cccc(C)c1NC(=S)NCc1ccc2c(c1)cc(C)n2C,84,2,-3,0,72*[inhibitor],-3,104,5,105
COCCNC(=O)Cn1c(=O)n(Cc2ccc(C(=O)NCCc3ccc(OC)c(OC)c3)cc2)c(=O)c2ccccc21,37*[inhibitor],-1,-3,0,45*[inhibitor],-18,102,4,103
SMILES,MEKK3 PB1 HTS,GSK3B inh,GSK3 alpha inh,STK33 inh,MEKK2 WT-MEK5,MEKK2mut PB1 HTS,MEKK2wt confirm,MEKK2mut confirm,MEKK3 confirm
COc1ccc(OC)c(/C(O)=C/C(=O)C(=O)Nc2cc(C)cc(C)c2)c1,126*,1,0,-1,120,4,96,-5,97
COc1ccccc1NS(=O)(=O)c1cc(NC(=O)CCC(=O)c2cccs2)ccc1Cl,147*,0,1,-1,108,0,99,-6,97
CCN(CC(=O)Nc1ccccc1SC)Cc1nc2ccccc2c(=O)[nH]1,89,-1,2,1,84,-22,nt,nt,nt
COc1ccc(NC(=O)CC2C(=O)N(c3ccccc3)C(=O)N2CCc2cccs2)cc1 (stereo not given),149*,2,nt,nt,102,0,105,5,105
Cc1nc2c3ccccc3nc(NNC(=O)CCC(=O)NCCC(C)C)n2n1,130*,-1,nt,nt,109,0,99,-5,101
Cc1cccc(N2CCN(C(=O)c3c(Cl)cnn3C)CC2)c1C,100,1,0,0,103,7,nt,nt,nt
C=C(C)Cn1cnc2cc(C)c(C)cc21,80,-1,-2,-1,82,-14,nt,nt,nt
CCOC(=O)C1=C(c2ccccc2)NC(=O)NC1c1cc(Cl)c(O)c(OC)c1 (stereo not given),95,-1,-2,-1,98,-8,nt,nt,nt
Cc1c(C(=O)N/N=C/c2ccc(O)c(Br)c2)sc(N)c1C#N,132*,nt,23,8,97,0,94,-6,97
CC1(C)Cc2ccccc2/C(=C/C(=O)N2CCCCCC2)N1,79*[inhibitor],3,4,-2,85,-9,103,3,102
CC1=C(C(N)=O)C(c2ccc(Br)cc2)n2nc(CCCO)nc2N1 (stereo not given),72,-2,3,1,44*[inhibitor],-11,107,4,103
N#CCc1ccc(Oc2ccc([N+](=O)[O-])cn2)cc1,48*[inhibitor],0,-5,-1,52,-19,106,7,106
CC1=CC2=NC(=O)/C(=C\c3cccn3CCOc3ccccc3)C(=N)N2O1,132*,-2,nt,-2,110,1,100,-4,104
